Converted amounts (≈) assume the structure as drawn. The source made the active and inactive calls. No cut-off for these calls is given here.
How the values were obtained:
Salmonella typhimurium = assay: Antibacterial activity against Salmonella Typhimurium ATCC 14028 at < 100 ug/mL by agar dilution method; type: functional, organism-based; conditions: Salmonella enterica subsp. enterica serovar Typhimurium
Method in brief: (§1)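 Agar dilution on 1 mL Mueller-Hinton agar slants. Compounds were serially two-fold diluted in DMSO (final DMSO ≤2%) to give 10–100 µg/mL in the medium. Bacteria were grown on MHA at 35 °C for 24 h, suspended in 0.86% saline at 1.5 × 10^8 cell/mL (0.5 McFarland), and 1 µL was added per slant. Slants were incubated at 35 °C. Drug-free blank included; each assay run three times; MIC recorded.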

Proteus mirabilis = assay: Antibacterial activity against Proteus mirabilis ATCC 25933 at < 100 ug/mL by agar dilution method; type: functional, organism-based; method in brief: as §1
Aspergillus flavus = assay: Antifungal activity against Aspergillus flavus ATCC 9170 by agar dilution method; type: functional, organism-based
Method in brief: (§2)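 Filamentous fungi (hyalohyphomycetes, dermatophytes) were grown on SDA. Spore suspensions were set to 1.0–5.0 × 10^6 spores/mL by hemocytometer count. 1 µL was inoculated onto 1 mL SDA slants holding compound at 10–100 µg/mL (two-fold DMSO dilutions, final DMSO ≤2%), then incubated at 28–30 °C. Drug-free blank and ketoconazole control included; repeated three times; MIC determined.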

Aspergillus niger = assay: Antifungal activity against Aspergillus niger ATCC 9092 by agar dilution method; type: functional, organism-based; method in brief: as §2
Microsporum canis = assay: Antifungal activity against Microsporum canis C112 by agar dilution method; type: functional, organism-based; method in brief: as §2
Candida albicans = assay: Antifungal activity against Candida albicans ATCC 10231 by agar dilution method; type: functional, organism-based
Method in brief: (§3)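 Yeasts were grown on Sabouraud dextrose agar and adjusted to 1.0–5.0 × 10^6 cell/mL (0.5 McFarland). Agar dilution used 1 mL SDA slants holding two-fold DMSO dilutions of compound at 10–100 µg/mL, with final DMSO ≤2%. 1 µL of inoculum was added per slant, then incubated at 35 °C. Drug-free blank and ketoconazole positive control included; triplicate runs; MIC read.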

Pichia kudriavzevii = assay: Antifungal activity against Candida krusei ATCC 6582 by agar dilution method; type: functional, organism-based; method in brief: as §3
[1] = tested on: Staphylococcus saprophyticus; assay: Antibacterial activity against Staphylococcus saprophyticus ATCC 35552 at < 100 ug/mL by agar dilution method; type: functional, organism-based; method in brief: as §1
Streptococcus agalactiae = assay: Antibacterial activity against Streptococcus agalactiae ATCC 13813 at < 100 ug/mL by agar dilution method; type: functional; method in brief: as §1
Pseudomonas aeruginosa = assay: Antibacterial activity against Pseudomonas aeruginosa ATCC 27853 at < 100 ug/mL by agar dilution method; type: functional, organism-based; method in brief: as §1
Staphylococcus aureus = assay: Antibacterial activity against Staphylococcus aureus ATCC 6538P at < 100 ug/mL by agar dilution method; type: functional, organism-based; method in brief: as §1
Aspergillus fumigatus = assay: Antifungal activity against Aspergillus fumigatus ATCC 26934 by agar dilution method; type: functional; method in brief: as §2
Cryptococcus neoformans = assay: Antifungal activity against Cryptococcus neoformans ATCC 32264 by agar dilution method; type: functional; method in brief: as §3
Nannizzia gypsea = assay: Antifungal activity against Microsporum gypseum C115 by agar dilution method; type: functional; method in brief: as §2
Rhizopus = assay: Antifungal activity against Rhizopus CL35 by agar dilution method; type: functional; method in brief: as §2
[2] = tested on: Trichophyton mentagrophytes; assay: Antifungal activity against Trichophyton mentagrophytes ATCC 9972 by agar dilution method; type: functional; method in brief: as §2
Trichophyton rubrum = assay: Antifungal activity against Trichophyton rubrum C137 by agar dilution method; type: functional; method in brief: as §2
Bacillus cereus = assay: Antibacterial activity against Bacillus cereus ATCC 14579 at < 100 ug/mL by agar dilution method; type: functional; method in brief: as §1
Bacillus subtilis = assay: Antibacterial activity against Bacillus subtilis ATCC 23858 at < 100 ug/mL by agar dilution method; type: functional, organism-based; method in brief: as §1
Enterobacter cloacae = assay: Antibacterial activity against Enterobacter cloacae ATCC 35030 at < 100 ug/mL by agar dilution method; type: functional, organism-based; method in brief: as §1
Escherichia coli = assay: Antibacterial activity against Escherichia coli ATCC 11775 at < 100 ug/mL by agar dilution method; type: functional, organism-based; method in brief: as §1
[3] = Toxicity in Artemia salina assessed as mortality after 24 hrs; type: organism-based; conditions: in vivo
Method in brief: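 Artemia salina hatched at pH 9.0 (Na2CO3), 25 °C, strong aeration, continuous light (2000 Lux). Phototropic nauplii were collected about 12 h after hatching, and groups of 10 were exposed per well to various compound concentrations for 24 h. Survivors were counted and % deaths calculated.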

Mus musculus [4] = assay: Antinociceptive activity in Swiss mouse assessed as inhibition of acetic acid-induced writhing at 10 mg/kg, ip administered 30 mins before acetic acid challenge measured after 20 mins relative to control; type: functional; conditions: route intraperitoneal
Method in brief: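 Mice were given 10 mg/kg i.p. in Tween 80/0.9% NaCl (Tween ≤5%) 30 min before i.p. 0.6% acetic acid, at 20–22 °C. Abdominal constrictions plus hind-limb stretching were counted cumulatively over 20 min in individual funnels. Groups of six, randomized and blinded. Inhibition was calculated versus vehicle controls (10 ml/kg i.p.); ANOVA with Dunnett's test.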

Mus musculus [5] = assay: Antinociceptive activity in Swiss mouse assessed as inhibition of acetic acid-induced abdominal contraction at 0.1 to 100 mg/kg, ip administered 30 mins before acetic acid challenge measured after 20 mins relative to control; type: functional, Abdominal cavity; conditions: dose mg/kg 0.1-100; route intraperitoneal
Method in brief: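 Writhing dose-response in mice: compounds at 0.1–10 mg/kg and standard drugs at 10–100 mg/kg, i.p. in Tween 80/saline, 30 min before i.p. 0.6% acetic acid. Constrictions and stretches were counted for 20 min at 20–22 °C, with six to eight animals per group. ID50 (dose halving the response versus control) was given as geometric mean with 95% confidence limits.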

## CCc1ccc(NC2=C(Cl)C(=O)N(c3c(C)n(C)n(-c4ccccc4)c3=O)C2=O)cc1
Salmonella typhimurium
  Activity: inactive
Proteus mirabilis
  Activity: inactive
Aspergillus flavus
  Activity: Active
Aspergillus niger
  Activity: Active
Microsporum canis
  Activity: Active
Candida albicans
  Activity: Active
Pichia kudriavzevii
  Activity: Active
[1]
  Activity: inactive
Streptococcus agalactiae
  Activity: inactive
Pseudomonas aeruginosa
  Activity: inactive
Staphylococcus aureus
  Activity: inactive
Aspergillus fumigatus
  MIC: > 100 µg/mL
Cryptococcus neoformans
  MIC: > 100 µg/mL
Nannizzia gypsea
  MIC: 100 µg/mL (≈ 229 µM)
Rhizopus
  MIC: > 100 µg/mL
[2]
  MIC: > 100 µg/mL
Trichophyton rubrum
  MIC: > 100 µg/mL
Bacillus cereus
  Activity: inactive
Bacillus subtilis
  Activity: inactive
Enterobacter cloacae
  Activity: inactive
Escherichia coli
  Activity: inactive
[3]
  LC50 at 24 h: > 1000 µg/mL
Mus musculus [4]
  inhibition in vivo at 10 mg/kg: 49.5%

## Cc1c(N2C(=O)C(Cl)=C(Nc3ccccc3)C2=O)c(=O)n(-c2ccccc2)n1C
Salmonella typhimurium
  Activity: inactive
Proteus mirabilis
  Activity: inactive
Aspergillus flavus
  Activity: Active
Aspergillus niger
  Activity: Active
Microsporum canis
  Activity: Active
Candida albicans
  Activity: Active
Pichia kudriavzevii
  Activity: Active
[1]
  Activity: inactive
Streptococcus agalactiae
  Activity: inactive
Pseudomonas aeruginosa
  Activity: inactive
Staphylococcus aureus
  Activity: inactive
Aspergillus fumigatus
  MIC: > 100 µg/mL
Cryptococcus neoformans
  MIC: > 100 µg/mL
Nannizzia gypsea
  MIC: > 100 µg/mL
Rhizopus
  MIC: 80 µg/mL (≈ 196 µM)
[2]
  MIC: > 100 µg/mL
Trichophyton rubrum
  MIC: > 100 µg/mL
Bacillus cereus
  Activity: inactive
Bacillus subtilis
  Activity: inactive
Enterobacter cloacae
  Activity: inactive
Escherichia coli
  Activity: inactive
[3]
  LC50 at 24 h: > 1000 µg/mL
Mus musculus [4]
  inhibition in vivo at 10 mg/kg: 71.6%

## Cc1c(N2C(=O)C(Cl)=C(NCc3ccccc3)C2=O)c(=O)n(-c2ccccc2)n1C
Salmonella typhimurium
  Activity: inactive
Proteus mirabilis
  Activity: inactive
Aspergillus flavus
  Activity: Active
Aspergillus niger
  Activity: Active
Microsporum canis
  Activity: Active
Candida albicans
  Activity: Active
Pichia kudriavzevii
  Activity: Active
[1]
  Activity: inactive
Streptococcus agalactiae
  Activity: inactive
Pseudomonas aeruginosa
  Activity: inactive
Staphylococcus aureus
  Activity: inactive
Aspergillus fumigatus
  MIC: 100 µg/mL (≈ 236 µM)
Cryptococcus neoformans
  MIC: 40 µg/mL (≈ 94.6 µM)
Nannizzia gypsea
  MIC: > 100 µg/mL
Rhizopus
  MIC: > 100 µg/mL
[2]
  MIC: 100 µg/mL (≈ 236 µM)
Trichophyton rubrum
  MIC: 100 µg/mL (≈ 236 µM)
Bacillus cereus
  Activity: inactive
Bacillus subtilis
  Activity: inactive
Enterobacter cloacae
  Activity: inactive
Escherichia coli
  Activity: inactive
[3]
  LC50 at 24 h: > 1000 µg/mL
Mus musculus [4]
  inhibition in vivo at 10 mg/kg: 35.4%

## Cc1c(N2C(=O)C(Cl)=C(Nc3ccc(Cl)c(Cl)c3)C2=O)c(=O)n(-c2ccccc2)n1C
Salmonella typhimurium
  Activity: inactive
Proteus mirabilis
  Activity: inactive
Aspergillus flavus
  Activity: Active
Aspergillus niger
  Activity: Active
Microsporum canis
  Activity: Active
Candida albicans
  Activity: Active
Pichia kudriavzevii
  Activity: Active
[1]
  Activity: inactive
Streptococcus agalactiae
  Activity: inactive
Pseudomonas aeruginosa
  Activity: inactive
Staphylococcus aureus
  Activity: inactive
Aspergillus fumigatus
  MIC: > 100 µg/mL
Cryptococcus neoformans
  MIC: > 100 µg/mL
Nannizzia gypsea
  MIC: 100 µg/mL (≈ 209 µM)
Rhizopus
  MIC: 80 µg/mL (≈ 167 µM)
[2]
  MIC: > 100 µg/mL
Trichophyton rubrum
  MIC: > 100 µg/mL
Bacillus cereus
  Activity: inactive
Bacillus subtilis
  Activity: inactive
Enterobacter cloacae
  Activity: inactive
Escherichia coli
  Activity: inactive
[3]
  LC50 at 24 h: > 1000 µg/mL
Mus musculus [4]
  inhibition in vivo at 10 mg/kg: 75%

## Cc1c(N(C)CS(=O)(=O)[O-])c(=O)n(-c2ccccc2)n1C.[Na+] [DIPYRONE SODIUM]
Mus musculus [4]
  inhibition in vivo at 10 mg/kg: 33%
Mus musculus [5]
  inhibition (INH): 54%

## COc1cc(NC2=C(Cl)C(=O)N(c3c(C)n(C)n(-c4ccccc4)c3=O)C2=O)cc(OC)c1
Salmonella typhimurium
  Activity: inactive
Proteus mirabilis
  Activity: inactive
[1]
  Activity: inactive
Streptococcus agalactiae
  Activity: inactive
Pseudomonas aeruginosa
  Activity: inactive
Staphylococcus aureus
  Activity: inactive
Bacillus cereus
  Activity: inactive
Bacillus subtilis
  Activity: inactive
Enterobacter cloacae
  Activity: inactive
Escherichia coli
  Activity: inactive
[3]
  LC50 at 24 h: 249 µg/mL (≈ 530 µM)
Mus musculus [4]
  inhibition in vivo at 10 mg/kg: 72%

## CC(=O)N1CCN(c2ccc(OCC3COC(Cn4ccnc4)(c4ccc(Cl)cc4Cl)O3)cc2)CC1 (stereo unspecified) [KETOCONAZOLE]
Aspergillus fumigatus
  MIC: 7 µg/mL (≈ 13.2 µM)
Cryptococcus neoformans
  MIC: 5 µg/mL (≈ 9.41 µM)
Nannizzia gypsea
  MIC: 6 µg/mL (≈ 11.3 µM)
Rhizopus
  MIC: 15 µg/mL (≈ 28.2 µM)
[2]
  MIC: 8 µg/mL (≈ 15.1 µM)
Trichophyton rubrum
  MIC: 3 µg/mL (≈ 5.65 µM)

## Cc1c(N2C(=O)C(Cl)=C(Nc3cccc(Cl)c3)C2=O)c(=O)n(-c2ccccc2)n1C
Salmonella typhimurium
  Activity: inactive
Proteus mirabilis
  Activity: inactive
[1]
  Activity: inactive
Streptococcus agalactiae
  Activity: inactive
Pseudomonas aeruginosa
  Activity: inactive
Staphylococcus aureus
  Activity: inactive
Bacillus cereus
  Activity: inactive
Bacillus subtilis
  Activity: inactive
Enterobacter cloacae
  Activity: inactive
Escherichia coli
  Activity: inactive
[3]
  LC50 at 24 h: 86.2 µg/mL (≈ 195 µM)
Mus musculus [4]
  inhibition in vivo at 10 mg/kg: 38.9%

## COc1ccc(NC2=C(Cl)C(=O)N(c3c(C)n(C)n(-c4ccccc4)c3=O)C2=O)cc1
Salmonella typhimurium
  Activity: inactive
Proteus mirabilis
  Activity: inactive
[1]
  Activity: inactive
Streptococcus agalactiae
  Activity: inactive
Pseudomonas aeruginosa
  Activity: inactive
Staphylococcus aureus
  Activity: inactive
Bacillus cereus
  Activity: inactive
Bacillus subtilis
  Activity: inactive
Enterobacter cloacae
  Activity: inactive
Escherichia coli
  Activity: inactive
[3]
  LC50 at 24 h: > 1000 µg/mL
Mus musculus [4]
  inhibition in vivo at 10 mg/kg: 31.2%

— ChEMBL document CHEMBL1275265, “Synthesis and biological evaluation of N-antipyrine-4-substituted amino-3-chloromaleimide derivatives” (Eur J Med Chem, 2010)
